# Test results as given in PubChem BioAssay.
# Values without a mark were called inactive. The source made the active and inactive calls.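 Rule for the calls: active = growth inhibition above 25% in both replicates, a cutoff set 3 SD above the mean; inconclusive = above 25% in only one replicate; inactive = the rest.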
# Experiment: OD615 S. cerevisiae growth inhibition, permissive medium, pilot counter-assay, permissive growth control for S. cerevisiae lifespan shortening project (AID 705)
# Conditions: OD615, 24 h, at 10 µM, hits give high values
# Method in brief: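 System: S. cerevisiae with engineered DeaD lifespan system / Measured by: absorbance (optical density) at 615 nm / Read-out: reduction in yeast growth (OD615) / Times: 4 h cell pre-growth, 24 h exposure at 30 °C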
row,SMILES,growth inhibition
1,CS(=O)(=O)N(Cc1ccc(C(=O)NCc2ccco2)cc1)c1ccccc1,-6.5%
2,COc1ccc(N(CC(=O)N2CCN(C)CC2)S(C)(=O)=O)cc1OC,-12%
3,Cc1ncc(CO)c2cc(S(=O)(=O)c3ccc(F)cc3)c(=O)oc12,-11.8%
4,CCN(CC)c1ccc(/C=N/n2c(C)cc(C)cc2=O)cc1,0.085%
5,COc1ccc(C)cc1NC(=O)c1cc2c(CO)cnc(C)c2oc1=N,-16.1%
6,Cc1cc(C)nc(SCC(=O)Nc2ccc(S(=O)(=O)Nc3onc(C)c3C)cc2)n1,-5.04%
7,CCCCOC(=O)c1ccc(NS(=O)(=O)c2cc(-c3nnnn3CC)ccc2OC)cc1,3.03%
8,Cc1oc(-c2ccc(Cl)cc2)nc1CN1CCCC(C(=O)N2CCN(C(=O)c3ccco3)CC2)C1 (stereo not given),-8.52%
9,COc1ccc(NC(=O)N(Cc2ccc(C)cc2)Cc2ccccn2)c(OC)c1,-3.04%
10,O=C(O)c1ccc(NS(=O)(=O)c2cccc3cccnc23)cc1,-2.47%
11,Cc1c(C(=O)NCc2ccc3c(c2)OCO3)sc2nc(-c3ccc(F)cc3)cn12,-13.8%
12,Nc1c(S(=O)(=O)c2ccccc2)c2nc3ccccc3nc2n1Cc1ccco1,-25.5%
13,CCN(CCNC(=O)CCCn1nc(C)n2c(cc3sccc32)c1=O)c1ccccc1,-7.8%
14,Cc1ccc(N2CC(C(=O)Nc3cccc(F)c3)CC2=O)cc1 (stereo not given),-13.3%
15,CCOc1ccc(NC(=O)CN2C(=O)COc3ccc(Cl)cc32)cc1,-17%
16,CN1CCN(c2ccccc2NC(=O)C(Cc2ccccc2)n2cccc2)CC1 (stereo not given),-7.49%
17,CN1CCCc2cc3c(C(F)(F)F)cc(=O)oc3nc21,-5.06%
18,O=C(Nc1nc(-c2ccccn2)cs1)C1COc2ccccc2O1 (stereo not given),84.5% (active)
19,Cc1cc(-c2nnc(-c3cc4ccccc4oc3=O)o2)c(C)n1-c1ccccc1,-0.055%
20,COc1cccc(-c2nc(CS(=O)CC(=O)NCc3ccc4c(c3)OCO4)c(C)o2)c1 (stereo not given),-3.78%

row,SMILES,growth inhibition
1,CCCCC(=O)OCCNC(=O)c1cc2ccccc2oc1=O,-3.98%
2,CC(=O)Nc1ccc(S(=O)(=O)NCCc2cc3c(C)ccc(C)c3[nH]c2=O)cc1,-10.1%
3,Fc1cc2nc(-c3ccncc3)[nH]c2cc1F,-7.19%
4,CCC(=O)NCCn1c(C)cc2ccccc21,8.84%
5,O=C(O)c1cccc(NS(=O)(=O)c2cccc3cccnc23)c1,-3.04%
6,NC(=O)COc1ccc(=O)n(-c2ccccc2)n1,2.42%
7,COc1cc2c(C(=O)NCc3ccccn3)cn(C)c(=O)c2cc1OC,-8.38%
8,CCOc1ccc(N(CC(=O)NCc2ccccc2)S(C)(=O)=O)cc1,-0.02%
9,COc1ccc(S(=O)(=O)Cc2ccc(C(=O)N3CCN(C4CCCCC4)CC3)o2)cc1,8.67%
10,CCn1c(CNC(=O)C23CC4CC(CC(C4)C2)C3)nnc1SCC(=O)Nc1nnc(C)s1,2.36%
11,COc1ccc(N(CC(=O)NCc2ccco2)S(=O)(=O)c2c(C)nn(C)c2C)cc1,-11%
12,Cc1cccnc1NC(=O)c1c(O)c2ccccc2n(C)c1=O,3.49%
13,COc1ccc(C2OC(=O)CC2C(=O)N2CCN(c3cc(Cl)ccc3C)CC2)cc1OC (stereo not given),-0.42%
14,CCc1cc2c(=O)c(-c3nc4ccccc4n3C)c(C(C)C)oc2c(CN2CCN(C)CC2)c1O,-3.21%
15,CCCSc1nnc2c(n1)OC(c1cccn1C)N(C(C)=O)c1ccccc1-2 (stereo not given),-1.32%
16,CC(NC(=O)CSc1ncnc2nc[nH]c12)c1ccccc1 (stereo not given),-15.5%
17,Cc1ccc(-n2nnc3c(=O)n(CC(=O)NCc4ccco4)cnc32)cc1,-7.22%
18,O=C(c1oc(=O)c2ccccc2c1-c1ccccc1)N1CCC(O)CC1,-2.27%
19,CC(CCCC(C)(C)O)NCCO (stereo not given),-9.36%
20,O=C(c1ccco1)N1CCN(c2nc3ccsc3c(=O)s2)CC1,-0.135%
